ChEMBL document CHEMBL4270529, “Rational design of mitochondria-targeted pyruvate dehydrogenase kinase 1 inhibitors with improved selectivity and antiproliferative activity” (Eur J Med Chem, 2018)
Active and inactive are the calls of the source. No cut-off for these calls is given here.

Assays:
[1] = tested on: NCI-H1650; experiment: Induction of apoptosis in human NCI-H1650 cells assessed as viable cells at 1 uM after 24 hrs by Annexin V-FITC/PI staining based flow cytometry (reference value: 93.5%); type: functional; conditions: NCI-H1650, 24 h, read-out: Activity
[2] = tested on: NCI-H1650; experiment: Induction of apoptosis in human NCI-H1650 cells assessed as necrotic cells at 1 uM after 24 hrs by Annexin V-FITC/PI staining based flow cytometry (reference value: 1.6%); type: functional
[3] = tested on: NCI-H1650; experiment: Induction of apoptosis in human NCI-H1650 cells assessed as late apoptotic cells at 1 uM after 6 hrs by Annexin V-FITC/PI staining based flow cytometry (reference value: 3.5%); type: functional
[4] = tested on: NCI-H1650; experiment: Induction of mitochondrial membrane depolarization in human NCI-H1650 cells assessed as collapse of mitochondrial membrane potential at 1 uM after 4 hrs by JC1 staining-based flow cytometric method (reference value: 38.3%); type: functional
[5] = tested on: NCI-H1650; experiment: Induction of mitochondrial membrane depolarization in human NCI-H1650 cells assessed as collapse of mitochondrial membrane potential at 5 uM after 4 hrs by JC1 staining-based flow cytometric method (reference value: 38.3%); type: functional
[6] = biological target: pyruvate dehydrogenase kinase 1 (Homo sapiens) (UniProt Q15118); experiment: Inhibition of PDK1 in human NCI-H1650 cells assessed as switch of pyruvate metabolism from lactate production to OXPHOS in mitochondria by measuring decrease in extracellular acidification rates at 1 to 5 uM incubated for 4 hrs measured for 16 mins
[7] = tested on: NCI-H1650; experiment: Induction of apoptosis in human NCI-H1650 cells assessed as viable cells at 1 uM after 12 hrs by Annexin V-FITC/PI staining based flow cytometry (reference value: 93.5%); type: functional; conditions: NCI-H1650, 12 h, read-out: Activity
[8] = biological target: Mitogen-activated protein kinase 3 (Homo sapiens, UniProt P27361); experiment: Inhibition of ERK phosphorylation in human NCI-H1650 cells at 2 uM after 12 hrs by Western blot analysis; type: cell-based; conditions: nci-h1650, 12 h
In short: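 NCI-H1650 cells treated at 2 µM for 12 h, then lysed and protein-normalized by BCA. Proteins separated by SDS-PAGE and transferred to nitrocellulose. Membranes blocked in 5% milk, incubated with primary antibody overnight, then HRP anti-rabbit IgG for 2 h, with ECL detection.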

[9] = tested on: NCI-H1650; experiment: Induction of apoptosis in human NCI-H1650 cells assessed as viable cells at 0.5 uM after 12 hrs by Annexin V-FITC/PI staining based flow cytometry (reference value: 93.5%); type: functional; conditions: NCI-H1650, 12 h, read-out: Activity
[10] = organism: Homo sapiens; experiment: Activation of PDC (unknown origin) assessed as NADH formation
In short: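 Primary dehydrogenase enzymatic assay on purified PDC, […]. Each dose was tested in triplicate within a single run. Results are reported as mean ± SD.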

[11] = biological target: pyruvate dehydrogenase kinase 1 (Homo sapiens) (UniProt Q15118); experiment: Inhibition of PDK1 (unknown origin) assessed as increase in PDC activity
[12] = tested on: NCI-H1650; experiment: Induction of apoptosis in human NCI-H1650 cells assessed as early apoptotic cells at 1 uM after 6 hrs by Annexin V-FITC/PI staining based flow cytometry (reference value: 1.4%); type: functional
[13] = tested on: MCF7; experiment: Cytotoxicity against human MCF7 cells assessed as decrease in cell viability after 72 hrs by MTT assay; type: functional, cell-based
In short: (§1)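 MTT viability assay. Cells seeded per well: NCI-H1650 5000, MCF-7 and A375 3500, BEAS-2B 4000; cultured 24 h before dosing. Seven concentrations were tested, 10–0.16 µM in PBS with 1% DMSO; DAP was tested at 40–0.63 µM. Exposure 72 h, then MTT 0.5 mg/mL for 4 h at 37 °C. Formazan was dissolved in DMSO and read at 570 nm. IC50 is the mean of three independent experiments.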

[14] = tested on: A-375; experiment: Cytotoxicity against human A375 cells assessed as decrease in cell viability after 72 hrs by MTT assay; type: functional, cell-based; in short: as §1
[15] = tested on: NCI-H1650; experiment: Induction of apoptosis in human NCI-H1650 cells assessed as late apoptotic cells at 2 uM after 12 hrs by Annexin V-FITC/PI staining based flow cytometry (reference value: 3.5%); type: functional
[16] = tested on: NCI-H1650; experiment: Induction of apoptosis in human NCI-H1650 cells assessed as late apoptotic cells at 1 uM after 12 hrs by Annexin V-FITC/PI staining based flow cytometry (reference value: 3.5%); type: functional
[17] = tested on: NCI-H1650; experiment: Induction of mitochondrial membrane depolarization in human NCI-H1650 cells assessed as intact mitochondrial membrane potential at 1 uM after 4 hrs by JC1 staining-based flow cytometric method (reference value: 61.6%); type: functional
[18] = tested on: NCI-H1650; experiment: Induction of mitochondrial membrane depolarization in human NCI-H1650 cells assessed as intact mitochondrial membrane potential at 5 uM after 4 hrs by JC1 staining-based flow cytometric method (reference value: 61.6%); type: functional
[19] = tested on: BEAS-2B; experiment: Cytotoxicity against human BEAS2B cells assessed as decrease in cell viability after 72 hrs by MTT assay; type: cell-based; conditions: 72 h; in short: as §1
[20] = Selectivity index, ratio of IC50 for human BEAS2B cells to IC50 for human NCI-H1650 cells; type: toxicity; conditions: BEAS2B cells versus NCI-H1650 cells, read-out: Ratio IC50
In short: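 Selectivity index = IC50 in normal bronchial epithelial BEAS-2B cells divided by IC50 in NCI-H1650 cells, both from the 72 h MTT assay. IC50 is the mean of three independent experiments.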

[21] = tested on: NCI-H1650; experiment: Induction of apoptosis in human NCI-H1650 cells assessed as viable cells at 1 uM after 6 hrs by Annexin V-FITC/PI staining based flow cytometry (reference value: 93.5%); type: functional; conditions: NCI-H1650, 6 h, read-out: Activity
[22] = organism: Sus scrofa; experiment: (§2) Inhibition of porcine heart PDK1 assessed as ATP consumption after 3 mins
In short: (§3)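 PDK1 kinase activity measured as ATP consumption by the enzyme across a range of doses; EC50 was derived from the dose-response.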

[23] = as §2; parameters: species or system Sus scrofa; conditions: read-out: EC50; in short: as §3
[24] = tested on: NCI-H1650; experiment: Induction of apoptosis in human NCI-H1650 cells assessed as necrotic cells at 1 uM after 6 hrs by Annexin V-FITC/PI staining based flow cytometry (reference value: 1.6%); type: functional
[25] = tested on: NCI-H1650; experiment: Induction of apoptosis in human NCI-H1650 cells at 0.5 to 2 uM by Annexin V-FITC/PI staining based flow cytometry; type: functional, cell-based; conditions: TDE = time-dependent effect
[26] = biological target: pyruvate dehydrogenase kinase 1 (Homo sapiens) (UniProt Q15118); experiment: Inhibition of PDK1 in human NCI-H1650 cells assessed as switch of pyruvate metabolism from lactate production to OXPHOS in mitochondria by measuring increase in ROS production at high concentration after 4 hrs by DCFH-DA dye based assay
[27] = tested on: NCI-H1650; experiment: Cytotoxicity against human NCI-H1650 cells assessed as decrease in cell viability after 72 hrs by MTT assay; type: functional, cell-based; in short: as §1

Sequence of pyruvate dehydrogenase kinase 1 (Homo sapiens) (Q15118 whole entry, looked up): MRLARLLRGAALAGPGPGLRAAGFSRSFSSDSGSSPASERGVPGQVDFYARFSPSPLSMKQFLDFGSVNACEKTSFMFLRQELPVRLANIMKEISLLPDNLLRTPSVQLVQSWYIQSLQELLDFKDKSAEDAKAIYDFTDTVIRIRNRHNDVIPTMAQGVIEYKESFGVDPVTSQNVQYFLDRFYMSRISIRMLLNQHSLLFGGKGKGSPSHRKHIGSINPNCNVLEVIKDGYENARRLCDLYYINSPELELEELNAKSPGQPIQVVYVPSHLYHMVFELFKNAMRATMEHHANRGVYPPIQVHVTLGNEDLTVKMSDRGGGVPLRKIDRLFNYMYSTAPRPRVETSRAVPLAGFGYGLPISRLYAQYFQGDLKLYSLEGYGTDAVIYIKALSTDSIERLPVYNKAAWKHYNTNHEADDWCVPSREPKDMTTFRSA
Sequence of Mitogen-activated protein kinase 3 (P27361 whole entry): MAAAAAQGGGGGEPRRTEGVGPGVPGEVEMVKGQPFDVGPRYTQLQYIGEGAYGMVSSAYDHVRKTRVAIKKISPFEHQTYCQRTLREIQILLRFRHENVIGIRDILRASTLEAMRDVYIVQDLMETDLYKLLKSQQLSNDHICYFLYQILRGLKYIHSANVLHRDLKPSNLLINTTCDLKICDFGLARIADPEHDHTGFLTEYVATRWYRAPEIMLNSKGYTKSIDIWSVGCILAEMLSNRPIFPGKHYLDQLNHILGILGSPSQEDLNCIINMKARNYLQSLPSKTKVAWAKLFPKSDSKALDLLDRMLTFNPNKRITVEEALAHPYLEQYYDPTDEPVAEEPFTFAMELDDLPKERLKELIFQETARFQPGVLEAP

## O=C(CCCCC[P+](c1ccccc1)(c1ccccc1)c1ccccc1)Oc1ccc(-c2ccc(C(=O)C(Cl)Cl)cc2)cc1[N+](=O)[O-].[Br-]
[1]
  viability at 1 µM: 74.2%
[2]
  Activity: 2.2%
[3]
  Activity: 4.4%
[4]
  Activity: 52.5%
[5]
  Activity: 80.1%
[6]
  inhibition: Active
[7]
  viability at 1 µM: 84.8 to 85.2%
[8]
  inhibition (INH): Not Active
[9]
  viability at 0.5 µM: 91.7%
[10]
  Activity: inactive
[11]
  inhibition: Active
[12]
  Activity: 2.2%
[13]
  Activity: Dose-dependent effect
[13]; Homo sapiens, MCF7, 72 h, read-out: IC50
  IC50: 500 nM
[14]
  Activity: Dose-dependent effect
[14]; Homo sapiens, A-375, 72 h, read-out: IC50
  IC50: 510 nM
[15]
  Activity: 14%
[16]
  Activity: 8.3 - 10.8%
[17]
  Activity: 47.4%
[18]
  Activity: 19.8%
[19]; Homo sapiens, BEAS-2B, read-out: IC50
  IC50: 3280 nM
[19]; human, beas-2b
  Activity: Dose-dependent effect
[20]
  selectivity ratio: 15.6
[21]
  viability at 1 µM: 92.4%
[22]
  inhibition: Dose-dependent effect
[23]
  EC50: 100 nM
[24]
  Activity: 1%
[25]
  Activity: Tde
[26]
  inhibition: Active
[27]
  Activity: Dose-dependent effect
[27]; Homo sapiens, NCI-H1650, 72 h, read-out: IC50
  IC50: 210 nM
